These results are taken from ChEMBL document CHEMBL3272147, “Nonapeptide ethylamide inhibitors of the luteinizing hormone-releasing hormone (LH-RH) having a D-alanyl residue in position 6 and variations at positions 2 and 3” (1977).

The target in experiment [1] is T1, Gonadotropin-releasing hormone receptor (Rattus norvegicus) (UniProt P30969).
T1 sequence (whole entry): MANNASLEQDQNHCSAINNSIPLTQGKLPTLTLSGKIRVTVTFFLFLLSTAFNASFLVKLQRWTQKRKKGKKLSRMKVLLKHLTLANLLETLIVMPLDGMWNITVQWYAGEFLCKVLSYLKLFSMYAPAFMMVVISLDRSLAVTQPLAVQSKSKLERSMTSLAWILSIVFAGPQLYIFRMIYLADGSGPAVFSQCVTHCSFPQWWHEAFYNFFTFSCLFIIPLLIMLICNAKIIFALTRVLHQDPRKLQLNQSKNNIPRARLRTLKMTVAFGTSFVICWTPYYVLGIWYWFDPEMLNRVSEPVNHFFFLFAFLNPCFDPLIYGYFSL
Briefly: Antagonist activity at LH-RH receptor in Sprague-Dawley rat pituitary gland assessed as change in 0.3 ng/mL LH-RH-induced luteinizing hormone release in medium at 10 ug/ml preincubated for 2 hrs followed by LH-RH addition at 5th and 6th hr 5 mins post drug addition and measured every hour for 4 hrs by RIA relative to vehicle-treated control. A digest of the protocol:
(§1)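 Two pituitaries from 20-day-old female Sprague-Dawley rats per 1 mL lactated Ringer's, incubated 6 h at 37 °C with shaking, medium collected and replaced hourly for LH/FSH RIA. Analogue added at I3, I4, I5 and I6; LH-RH added 5 min after the peptide at I5 and I6. Results given as Δ ng/mL against LH-LER-1240-2 and NIH-FSH-S1-based standards, with SEM and p.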

Experiment [2] concerns the target T1, Gonadotropin-releasing hormone receptor (Rattus norvegicus). Briefly: Antagonist activity at LH-RH receptor in Sprague-Dawley rat pituitary gland assessed as change in 0.3 ng/mL LH-RH-induced luteinizing hormone release in medium at 0.1 ug/ml preincubated for 2 hrs followed by LH-RH addition at 5th and 6th hr 5 mins post drug addition and measured every hour for 4 hrs by RIA relative to vehicle-treated control. A digest of the protocol: as §1

For experiment [3] the target is unchanged. As to the kind of experiment: Antagonist activity at LH-RH receptor in Sprague-Dawley rat pituitary gland assessed as change in 0.3 ng/mL LH-RH-induced luteinizing hormone release in medium at 1 ug/ml preincubated for 2 hrs followed by LH-RH addition at 5th and 6th hr 5 mins post drug addition and measured every hour for 4 hrs by RIA relative to vehicle-treated control. The gist of the method: as §1

Experiment [4] shares this target. Briefly: Agonist activity at LH-RH receptor in Sprague-Dawley rat pituitary gland assessed as change in luteinizing hormone release in medium at 100 ug/ml incubated for 4 hrs measured every hour for 4 hrs by RIA relative to vehicle-treated control. The gist of the method: (§2)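 Pituitaries from 20-day-old female Sprague-Dawley rats, two per 1 mL lactated Ringer's, incubated 6 h total at 37 °C with shaking. Medium removed hourly for LH and FSH RIA and replaced with fresh medium. Analogue alone added at I3–I6. Values expressed as ng of standards LH-LER-1240-2 (0.60 NIH-LH-S1 unit/mg) and FSH 2.1 × NIH-FSH-S1 units/mg; change versus control with SEM and p.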

Experiment [5] shares this target. Briefly: Antagonist activity at LH-RH receptor in Sprague-Dawley rat pituitary gland assessed as change in 0.3 ng/mL LH-RH-induced follicle-stimulating hormone release in medium at 10 ug/ml preincubated for 2 hrs followed by LH-RH addition at 5th and 6th hr 5 mins post drug addition and measured every hour for 4 hrs by RIA relative to vehicle-treated control. The gist of the method: as §1

Experiment [6] has the same target. Briefly: Antagonist activity at LH-RH receptor in Sprague-Dawley rat pituitary gland assessed as change in 0.3 ng/mL LH-RH-induced follicle-stimulating hormone release in medium at 0.1 ug/ml preincubated for 2 hrs followed by LH-RH addition at 5th and 6th hr 5 mins post drug addition and measured every hour for 4 hrs by RIA relative to vehicle-treated control. The gist of the method: as §1

For experiment [7] the target is unchanged. Briefly: Antagonist activity at LH-RH receptor in Sprague-Dawley rat pituitary gland assessed as change in 0.3 ng/mL LH-RH-induced follicle-stimulating hormone release in medium at 1 ug/ml preincubated for 2 hrs followed by LH-RH addition at 5th and 6th hr 5 mins post drug addition and measured every hour for 4 hrs by RIA relative to vehicle-treated control. The gist of the method: as §1

Experiment [8] shares this target. Briefly: Agonist activity at LH-RH receptor in Sprague-Dawley rat pituitary gland assessed as change in follicle-stimulating hormone release in medium at 100 ug/ml incubated for 4 hrs measured every hour for 4 hrs by RIA relative to vehicle-treated control. A digest of the protocol:
as §2

For experiment [9] the target is unchanged. As to the kind of experiment: Antagonist activity at LH-RH receptor in Sprague-Dawley rat pituitary gland assessed as change in 0.3 ng/mL LH-RH-induced luteinizing hormone release in medium at 100 ug/ml preincubated for 2 hrs followed by LH-RH addition at 5th and 6th hr 5 mins post drug addition and measured every hour for 4 hrs by RIA relative to vehicle-treated control. The gist of the method:
as §1

Experiment [10] has the same target. As to the kind of experiment: Antagonist activity at LH-RH receptor in Sprague-Dawley rat pituitary gland assessed as change in 0.3 ng/mL LH-RH-induced follicle-stimulating hormone release in medium at 100 ug/ml preincubated for 2 hrs followed by LH-RH addition at 5th and 6th hr 5 mins post drug addition and measured every hour for 4 hrs by RIA relative to vehicle-treated control. The gist of the method:
as §1

For experiment [11] the target is unchanged. As to the kind of experiment: Antagonist activity at LH-RH receptor in Sprague-Dawley rat pituitary gland assessed as change in 0.6 ng/mL LH-RH-induced luteinizing hormone release in medium at 0.1 ug/ml preincubated for 2 hrs followed by LH-RH addition at 5th and 6th hr 5 mins post drug addition and measured every hour for 4 hrs by RIA relative to vehicle-treated control. A digest of the protocol:
as §1

Experiment [12] shares this target. As to the kind of experiment: Antagonist activity at LH-RH receptor in Sprague-Dawley rat pituitary gland assessed as change in 0.6 ng/mL LH-RH-induced luteinizing hormone release in medium at 1 ug/ml preincubated for 2 hrs followed by LH-RH addition at 5th and 6th hr 5 mins post drug addition and measured every hour for 4 hrs by RIA relative to vehicle-treated control. A digest of the protocol: as §1

The target is the same in experiment [13]. Briefly: Antagonist activity at LH-RH receptor in Sprague-Dawley rat pituitary gland assessed as change in 0.6 ng/mL LH-RH-induced luteinizing hormone release in medium at 10 ug/ml preincubated for 2 hrs followed by LH-RH addition at 5th and 6th hr 5 mins post drug addition and measured every hour for 4 hrs by RIA relative to vehicle-treated control. The gist of the method: as §1

Experiment [14] has the same target. Briefly: Antagonist activity at LH-RH receptor in Sprague-Dawley rat pituitary gland assessed as change in 0.6 ng/mL LH-RH-induced follicle-stimulating hormone release in medium at 0.1 ug/ml preincubated for 2 hrs followed by LH-RH addition at 5th and 6th hr 5 mins post drug addition and measured every hour for 4 hrs by RIA relative to vehicle-treated control. A digest of the protocol: as §1

The target is the same in experiment [15]. Briefly: Antagonist activity at LH-RH receptor in Sprague-Dawley rat pituitary gland assessed as change in 0.6 ng/mL LH-RH-induced follicle-stimulating hormone release in medium at 1 ug/ml preincubated for 2 hrs followed by LH-RH addition at 5th and 6th hr 5 mins post drug addition and measured every hour for 4 hrs by RIA relative to vehicle-treated control. A digest of the protocol: as §1

Experiment [16] has the same target. As to the kind of experiment: Antagonist activity at LH-RH receptor in Sprague-Dawley rat pituitary gland assessed as change in 0.6 ng/mL LH-RH-induced follicle-stimulating hormone release in medium at 10 ug/ml preincubated for 2 hrs followed by LH-RH addition at 5th and 6th hr 5 mins post drug addition and measured every hour for 4 hrs by RIA relative to vehicle-treated control. A digest of the protocol:
as §1

For experiment [17] the target is unchanged. As to the kind of experiment: Agonist activity at LH-RH receptor in Sprague-Dawley rat pituitary gland assessed as change in luteinizing hormone release in medium at 10 ug/ml incubated for 4 hrs measured every hour for 4 hrs by RIA relative to vehicle-treated control. A digest of the protocol: as §2
The target is the same in experiment [18]. Briefly: Agonist activity at LH-RH receptor in Sprague-Dawley rat pituitary gland assessed as change in follicle-stimulating hormone release in medium at 10 ug/ml incubated for 4 hrs measured every hour for 4 hrs by RIA relative to vehicle-treated control. A digest of the protocol:
as §2

On to `CCNC(=O)[C@@H]1CCCN1C(=O)[C@H](CCCNC(=N)N)NC(=O)[C@H](CC(C)C)NC(=O)[C@@H](C)NC(=O)[C@H](Cc1ccc(O)cc1)NC(=O)[C@H](CO)NC(=O)[C@H](CC(C)C)NC(=O)[C@H](CC(C)C)NC(=O)[C@@H]1CCC(=O)N1`, for which the Activity in [1] amounted to 45 ng/mL; in [2], 166 ng/mL; in experiment [3] it was 60 ng/mL; in experiment [4], 73 ng/mL; in experiment [5], 1460 ng/mL; in experiment [6], 5110 ng/mL. The Activity in experiment [7] is 3980 ng/mL; in experiment [8] it was 712 ng/mL.
Turning to `CCNC(=O)[C@@H]1CCCN1C(=O)[C@H](CCCNC(=N)N)NC(=O)[C@H](CC(C)C)NC(=O)[C@@H](C)NC(=O)[C@H](Cc1ccc(O)cc1)NC(=O)[C@H](CO)NC(=O)CNC(=O)[C@H](CC(C)C)NC(=O)[C@@H]1CCC(=O)N1`, the Activity in experiment [9] is 169 ng/mL; in [4], -6 ng/mL; in experiment [10], 3310 ng/mL; in [8], -782 ng/mL.
On to `CCNC(=O)[C@@H]1CCCN1C(=O)[C@H](CCCNC(=N)N)NC(=O)[C@H](CC(C)C)NC(=O)[C@@H](C)NC(=O)[C@H](Cc1ccc(O)cc1)NC(=O)[C@H](CO)NC(=O)[C@H](CC(C)C)NC(=O)[C@H](Cc1ccccc1)NC(=O)[C@@H]1CCC(=O)N1`, for which the Activity was found to be 47 ng/mL in [1]; 130 ng/mL in experiment [2]; 77 ng/mL in experiment [3]; 59 ng/mL in experiment [4]; 549 ng/mL in experiment [5]; 3120 ng/mL in experiment [6]. Further, the values for the Activity in [7] and in experiment [8] were 1560 ng/mL and 1380 ng/mL, respectively.
As for `CCNC(=O)[C@@H]1CCCN1C(=O)[C@H](CCCNC(=N)N)NC(=O)[C@H](CC(C)C)NC(=O)[C@@H](C)NC(=O)[C@H](Cc1ccc(O)cc1)NC(=O)[C@H](CO)NC(=O)[C@H](CC(C)C)NC(=O)[C@@H](NC(=O)[C@@H]1CCC(=O)N1)[C@@H](C)CC`, the Activity in experiment [1] is -53 ng/mL; in [3] it was 186 ng/mL; in experiment [4], 61 ng/mL; in experiment [5], 1760 ng/mL; in [7], 3330 ng/mL; in experiment [8], -227 ng/mL.
Turning to `CCC[C@H](NC(=O)[C@H](Cc1ccccc1)NC(=O)[C@@H]1CCC(=O)N1)C(=O)N[C@@H](CO)C(=O)N[C@@H](Cc1ccc(O)cc1)C(=O)N[C@H](C)C(=O)N[C@@H](CC(C)C)C(=O)N[C@@H](CCCNC(=N)N)C(=O)N1CCC[C@H]1C(=O)NCC`, the Activity was 221 ng/mL in [11]; 32 ng/mL in experiment [12]; -7 ng/mL in [13]; -66 ng/mL in [4]; 3980 ng/mL in [14]; 2700 ng/mL in experiment [15]. Also, the Activity in experiment [16] was -883 ng/mL; in experiment [8] it was -204 ng/mL.
Consider `CCC[C@H](NC(=O)[C@H](CC(C)C)NC(=O)[C@@H]1CCC(=O)N1)C(=O)N[C@@H](CO)C(=O)N[C@@H](Cc1ccc(O)cc1)C(=O)N[C@H](C)C(=O)N[C@@H](CC(C)C)C(=O)N[C@@H](CCCNC(=N)N)C(=O)N1CCC[C@H]1C(=O)NCC`, for which the Activity is 45 ng/mL in [1]; 213 ng/mL in experiment [2]; 93 ng/mL in experiment [3]; 2000 ng/mL in experiment [5]; 5120 ng/mL in experiment [6]; 3900 ng/mL in experiment [7].
With `CCNC(=O)[C@@H]1CCCN1C(=O)[C@H](CCCNC(=N)N)NC(=O)[C@H](CC(C)C)NC(=O)[C@@H](C)NC(=O)[C@H](Cc1ccc(O)cc1)NC(=O)[C@H](CO)NC(=O)[C@H](CC)NC(=O)[C@H](CC(C)C)NC(=O)[C@@H]1CCC(=O)N1`, the Activity in [9] turned out to be 45 ng/mL; in experiment [1], 150 ng/mL; in [4], 1 ng/mL; in [10], 1780 ng/mL; in experiment [5] it was 3480 ng/mL; in experiment [8], 866 ng/mL.
For `CCNC(=O)[C@@H]1CCCN1C(=O)[C@H](CCCNC(=N)N)NC(=O)[C@H](CC(C)C)NC(=O)[C@@H](C)NC(=O)[C@H](Cc1ccc(O)cc1)NC(=O)[C@H](CO)NC(=O)[C@H](CC(C)C)NC(=O)[C@@H](NC(=O)[C@@H]1CCC(=O)N1)C(C)C`, the Activity in experiment [1] is 63 ng/mL; in [3] it was 272 ng/mL; in experiment [17] it was 8 ng/mL; in experiment [5], 1640 ng/mL; in experiment [7], 4320 ng/mL; in [18], 490 ng/mL.
Consider `CCCC[C@H](NC(=O)[C@H](CC(C)C)NC(=O)[C@@H]1CCC(=O)N1)C(=O)N[C@@H](CO)C(=O)N[C@@H](Cc1ccc(O)cc1)C(=O)N[C@H](C)C(=O)N[C@@H](CC(C)C)C(=O)N[C@@H](CCCNC(=N)N)C(=O)N1CCC[C@H]1C(=O)NCC`, for which the Activity in experiment [9] was 12 ng/mL; in experiment [1], 28 ng/mL; in experiment [3], 70 ng/mL; in experiment [4], 13 ng/mL; in experiment [10] it was -516 ng/mL; in [5], 1630 ng/mL. In addition, the Activity in experiment [7] was 2240 ng/mL; in [8], -282 ng/mL.
